Tests used:
cancer cell lines = conditions: cell culture, variety of cancer cell lines; cited from earlier work
[1] = test system: immortalized mouse embryonic fibroblasts (MEFs); type: cell-based; conditions: for IC50: Mus musculus, Fibroblast, read-out: estimated IC50, MEFs; for fold loss in activity in MEFs compared with cancer cell lines: estimated
[2] = test system: xenograft mouse models, melanoma models; conditions: several xenograft mouse models; cited from earlier work
IL-2 reporter gene = conditions: Jurkat T cells; data previously reported; ref Romo et al.[29]; cited from earlier work
[3] = test system: HeLa, RKO, HaCaT, Jurkat T, BAEC; assay: Cell proliferation assays, first generation, statements pooled over cell lines; type: cell-based; conditions: for anti-proliferative IC50 values, in words: first generation protocol, cell lines tested
DNA polymerases α and β = conditions: read-out: IC50, DNA polymerases α and β; direct in vitro inhibition; cited from earlier work
SK-MEL2 = assay: Proliferation assay on SK-MEL2 cultured with reduced serum, 5% FBS; type: cell-based; conditions: 5% FBS versus 10% FBS
SK-MEL2 melanoma cells = assay: MTT cell proliferation assay, second-generation analogs, SK-MEL2; type: cell-based; conditions: versus DMDAPatA (2)
Procedure, shortened: (§1)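 HeLa and SK-MEL2 cells were grown in DMEM, Jurkat T cells in RPMI 1640, each with 10% FBS and pen-strep at 37 °C, 5% CO2. Adherent lines were seeded at 2000 cells/well and allowed to recover overnight; Jurkat were seeded at 5000 cells/well with no recovery. Compound was given in 0.1% DMSO final for 72 h, then MTT read-out.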

Jurkat T cells = assay: MTT cell proliferation assay, second-generation analogs, Jurkat T; type: cell-based, human; conditions: versus DMDAPatA (2)
Procedure, shortened: as §1

[4] = test system: HeLa, Jurkat T cells, and SK-MEL2; assay: MTT cell proliferation assays, statements pooled over all three cell lines; type: cell-based; conditions: for cell proliferation inhibition activity, in words: all cell lines tested
[5] = test system: cap-dependent (eIF4AI/II-dependent) translation; assay: In vitro translation assay in rabbit reticulocyte lysate, cap-dependent cistron; type: biochemical; conditions: for fold loss of activity in in vitro translation assay: versus DMDAPatA (2)
Procedure, shortened: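 Bicistronic reporter mRNA (cap-dependent firefly cistron; HCV IRES-driven Renilla cistron) was SP6-transcribed from linearized plasmid and purified. 200 ng RNA was translated in 20 μl rabbit reticulocyte lysate reactions with 70 mM KCl, 2 mM DTT and RNasin. Compound in DMSO was added at 5% (v/v) final. Reactions ran 1.5 h at 30 °C, then dual-luciferase read-out. Duplicates; 4 independent assays; IC50 by curve fitting, averaged.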

HeLa = assay: MTT cell proliferation assay, second-generation analogs, HeLa; type: cell-based, human; conditions: versus DMDAPatA (2)
Procedure, shortened: as §1

Compound: CC(/C=C/C(C)=C/[C@@H]1Cc2nc(cs2)CCCCC(=O)O[C@@H](C)C/C(C)=C/C=C\C(=O)O1)=C\CN(C)C [Compound 2, C5-des-methyl, C3-des-amino pateamine A]
- anti-proliferative IC50 values in cancer cell lines, in words (cancer cell lines): approximately single-digit nanomolar
- IC50 [1]: > 0.05 µM
- fold loss in activity in MEFs compared with cancer cell lines [1]: roughly 5 fold
- anticancer activity in xenograft mouse models [2]: potent anticancer activity in several xenograft mouse models with especially significant regressions in melanoma models
- IC50 (nM) IL-2 reporter gene assay (IL-2 reporter gene): sub-nanomolar
- fold lower activity than PatA in cell proliferation assays ([3]; DMDAPatA versus PatA): roughly 10 fold
- anti-proliferative IC50 values, in words [3]: single-digit nanomolar
- IC50 (DNA polymerases α and β): 3 to 19 µM
- fold reduced anti-proliferative activity under 5% FBS (SK-MEL2): roughly 2 fold

Compound: C/C(Br)=C\[C@@H]1Cc2nc(cs2)CCCCC(=O)O[C@@H](C)C/C(C)=C/C=C\C(=O)O1 [Compound 5]
- fold loss of activity in SK-MEL2 cells (SK-MEL2 melanoma cells): ≥ 700 fold
- fold loss of activity in Jurkat T cells (Jurkat T cells): ≥ 700 fold

Compound: C/C(Br)=C\[C@@H]1Cc2nc(cs2)CCCCC(=O)O[C@@H](C)C/C(C)=C/C=C/C(=O)O1 [Compound 6]
- cell proliferation inhibition activity, in words [4]: inactive

Compound: CC(/C=C/C(C)=C/[C@@H]1Cc2nc(cs2)CCCCC(=O)O[C@@H](C)C/C(C)=C/C=C\C(=O)O1)=C\CN1CCOCC1 [Compound 9b]
- fold loss of activity in in vitro translation assay [5]: roughly 3 fold
- IC50 [1]: > 2 µM
- fold loss in activity in MEFs compared with cancer cell lines [1]: roughly 5 fold
- fold loss of activity in HeLa cells (HeLa): greater than 400 fold
- fold loss of activity in SK-MEL2 cells (SK-MEL2 melanoma cells): approximately 25 fold
- fold loss of activity in Jurkat T cells (Jurkat T cells): at least 700 fold
- fold increase of activity under 5% FBS (SK-MEL2): roughly 2 fold

Compound: CC(/C=C/C(C)=C/[C@@H]1Cc2nc(cs2)CCCCC(=O)O[C@@H](C)C/C(C)=C/C=C\C(=O)O1)=C\CN1CCCC1 [Compound 9c]
- fold loss of activity in in vitro translation assay [5]: 2 fold
- IC50 [1]: > 0.1 µM
- fold loss of activity in all cell lines ([4]; versus DMDAPatA (2), HeLa, SK-MEL2, Jurkat T): ~2 fold

Compound: CC(/C=C/C=C/CO)=C\[C@@H]1Cc2nc(cs2)CCCCC(=O)O[C@@H](C)C/C(C)=C/C=C\C(=O)O1 [Compound 9e]
- IC50 (nM) cap-dependent translation inhibition ([5]; rabbit reticulocyte lysate, 30 °C, 1.5 h, ± 1 standard deviation, N.E. = no effect up to concentration (nM) in parentheses): a degree of activity at high concentration

Compound: CC(/C=C/C(C)=C/[C@@H]1Cc2nc(cs2)CCCCC(=O)O[C@@H](C)C/C(C)=C/C#CC(=O)O1)=C\CN(C)C [Compound 10a]
- cell proliferation inhibition activity, in words [4]: no effect was observed

Compound: COCCC/C=C/C(C)=C/[C@@H]1Cc2nc(cs2)CCCCC(=O)O[C@@H](C)C/C(C)=C/C#CC(=O)O1 [Compound 10f]
- cell proliferation inhibition activity, in words [4]: did not demonstrate any significant cell proliferation inhibition activity

Compound: CC(/C=C/CCCO)=C\[C@@H]1Cc2nc(cs2)CCCCC(=O)O[C@@H](C)C/C(C)=C/C#CC(=O)O1 [Compound 10g]
- cell proliferation inhibition activity, in words [4]: did not demonstrate any significant cell proliferation inhibition activity

Compound: CC(/C=C/C(C)=C/[C@@H]1Cc2nc(cs2)[C@@H](C)C[C@@H](N)CC(=O)O[C@@H](C)C/C(C)=C/C=C\C(=O)O1)=C\CN(C)C [PatA (1), pateamine A, reference compound]
- anti-proliferative IC50 values in cancer cell lines, in words (cancer cell lines): sub-nanomolar range
- anti-proliferative IC50 values, in words [3]: sub-nanomolar
